In the library only some 3% were active in any assay of this set; here they are far more common.
Cardio protect = protects H9c2 cardiomyocytes from peroxide injury. 360,000 tested, 0.63% active. protection from H2O2 cell death, % at 20 µM. H2O2 injury protection, ATPLite, 2 h;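 active = compounds giving at least 50% protection of heart cells from peroxide-induced death in the single-dose screen, raw or plate-pattern-corrected value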;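 also: 0% = DMSO wells with peroxide and 100% = DMSO wells without peroxide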
Exocytosis inh = lytic granule exocytosis inhibition; TALL-104 LAMP-1 surface exposure, flow cytometry; cells stimulated with thapsigargin and PMA; 360,000 tested, 0.66% active; inhibition, % at 10 µM; AID 651702;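 active = inhibition above about 55%, limit read from the data; inconclusive = no clear call, values can overlap the other calls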
Pemphigus Ab inh = inhibitors of pemphigus antibody binding to human desmoglein-3 | DSG3-coupled beads, scFv-anti-DSG3-GFP binding, flow cytometry; hits give low values | 310,000 tested, 0.48% active | P32926 | AID 588358 | binding (percent of control), % at 10 µM;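 active = binding more than 3 SD below its plate's average and above zero; inconclusive = below that plate limit but binding exactly zero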;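 also: hits lower antibody fragment binding to DSG3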
SENP1 inh = blocks the human SENP1 SUMO protease catalytic domain; recombinant SENP1 catalytic domain, CyPet-SUMO1-YPet FRET cleavage; inhibition, % at 10 µM; 360,000 tested, 0.21% active; AID 624204;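 active = inhibition at least 30% at 10 µM, raw YFP signal under a set limit, fluorescence ratio 0.5 to 1.5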;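 also: 0% = enzyme with DMSO and 100% = no enzyme wells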
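Assay system: hSENP1 catalytic domain, recombinant. Amount: SENP1 enzyme, 20 pM final. Schedule: 50 min reaction, RT, dark. Technique: FRET, CFP and YFP emission. Control set: no-enzyme wells low, DMSO-plus-enzyme wells high control.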
HNF4A DNA FP = change in binding of human HNF4 alpha to DNA; P41235; HNF4a-FITC DNA binding, fluorescence polarization, 1 h; activity change, % at 10 µM; 360,000 tested, 0.3% active; in the data active = activity change above about 30%, passing the limit was not always enough
Target sequence (P41235 whole entry, looked up): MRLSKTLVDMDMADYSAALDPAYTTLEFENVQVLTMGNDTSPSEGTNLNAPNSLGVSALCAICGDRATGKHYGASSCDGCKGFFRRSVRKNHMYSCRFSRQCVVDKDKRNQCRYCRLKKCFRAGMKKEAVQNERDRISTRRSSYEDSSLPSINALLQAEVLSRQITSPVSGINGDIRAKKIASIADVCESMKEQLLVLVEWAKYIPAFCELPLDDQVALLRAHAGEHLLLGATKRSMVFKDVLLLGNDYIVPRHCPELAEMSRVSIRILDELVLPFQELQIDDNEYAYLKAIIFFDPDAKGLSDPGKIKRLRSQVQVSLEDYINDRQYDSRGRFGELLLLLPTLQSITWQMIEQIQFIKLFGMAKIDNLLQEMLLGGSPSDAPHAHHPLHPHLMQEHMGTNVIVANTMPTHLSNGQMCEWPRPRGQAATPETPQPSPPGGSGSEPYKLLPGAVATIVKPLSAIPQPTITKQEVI
Myeloid diff MLP = compounds promoting myeloid differentiation; ER-HoxA9 myeloid progenitors, lysozyme-GFP differentiation, flow cytometry; calls only at 10 µM; AID 624256; 360,000 tested, 1% active;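 active = normalized GFP-positive differentiation at or above the plate's own cutoff, the solvent-only control mean plus 3 SD; inconclusive = no clear call, values can overlap the other calls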;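 also: cells exposed to compound for four days before flow analysis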
Starred values were filed as active, the others as inactive; i = inactive; ? = inconclusive; · = not tested or not shown; + = active, no number.

SMILES | Cardio protect | Exocytosis inh | Pemphigus Ab inh | SENP1 inh | HNF4A DNA FP | Myeloid diff MLP
CCCCn1nc(NC(=O)c2cccs2)c2cc3ccccc3nc21 | 56* | -1 | 111 | -30 | -2 | i
O=C1c2ccccc2C(=O)c2cc(N3CCCCC3)ccc21 | -23 | -2 | 162 | 95* | -7 | +
CCc1c(-c2ccc(Br)cc2)ncn1Cc1cccc(-c2ccccc2)c1 | · | 29 | · | 1 | 4 | i
COc1ccc(C2=Nn3c(nnc3C(F)(F)F)SC2)cc1 | 1 | 5 | 101 | 0 | -1 | i
CN1CCN(C2=C(Cl)C(=O)c3ccccc3C2=O)CC1 | -20 | -3 | · | 1 | -6 | ?
CC(NC(=O)c1ccccc1NC(=O)CN1CCc2ccccc2C1)c1ccccc1 (centres undefined) | 12 | 27 | 109 | -6 | 1 | i
COc1ccc(S(=O)(=O)N2CCCCC2)cc1NC(=O)Cc1cccc(C(F)(F)F)c1 | -3 | 4 | 78 | 0 | -30 | i
COCCNC(=O)C1(C)CCCN(CCC(=O)c2ccc(Br)cc2)C1 (centres undefined) | -19 | 47 | · | 2 | 2 | i
COCCOC(=O)c1c(C)oc2ccc(O)c(CN3CCC(C)CC3)c12 (tested in a mixture with another compound) | -2 | -1 | 88 | 4 | 0 | i
O=C(CCn1nc(-c2ccc(Cl)cc2)c2ccccc2c1=O)NN1CCOCC1 | 7 | 1 | 82* | 0 | -3 | i
Cc1cccc(C)c1NC(=O)C(c1ccnc2ccccc12)n1c(=O)c(-c2ccco2)nc2ccccc21 (centres undefined) | · | -1 | · | -42 | 44* | i
Cc1ccnc(NC(=O)Nc2ccc(Br)cc2Cl)c1 | -10 | 2 | 120 | -2 | 6 | +
COc1ccc(NC(=O)CN(C)C(=O)c2ccc3[nH]c4c(c3c2)CC(C)CC4)cc1 (centres undefined) | 2 | -2 | 99 | -8 | 4 | i
O=C(c1ccc([N+](=O)[O-])cc1[N+](=O)[O-])n1cnc2ccccc21 | 20 | 2 | 79* | 1 | -2 | ?
CCCN1C(=O)/C(=C/c2ccc(C)o2)SC1=Nc1ccc(OC)cc1 | 2 | 80* | 106 | -1 | -1 | i
CCOC(=O)c1ccc(NC(=O)Nc2ccc3c4c(cccc24)C(=O)N3CC)cc1 | -18 | 7 | 124 | 67 | 68* | i
CCOC(=O)C1CCN(c2cc3c(cc2NC(=O)c2ccccc2)n(C)c(=O)n3C)CC1 | 66* | 10 | 149 | 4 | 0 | i
Cc1cc(=O)[nH]c(N/N=C/c2c(C)nn(-c3ccccc3)c2Cl)n1 | 37 | 4 | 100 | 0 | -2 | i
O=C1C2C3C=CC(CNS(=O)(=O)c4ccccc4)(O3)C2C(=O)N1c1ccc(Cl)cc1 (centres undefined) | -28 | 26 | 86 | 3 | 0 | i
CCOC(=O)c1ccc(NC(=O)NNC(=O)CCc2ccc(OC)cc2)cc1 | 1 | -1 | 100 | 3 | -1 | +
O=C(CNC(=O)c1ccc(F)cc1)N/N=C/c1cc(Br)ccc1OC(=O)/C=C/c1ccco1 | 80* | -1 | 89 | -51 | -3 | i
CCc1ccc(-c2cc3c(=O)n(CC(=O)NCCN4CCCCC4C)nc(C)n3n2)cc1 (centres undefined) | -3 | 14 | 97 | -1 | 4 | i
COc1ccc(C)cc1NC(=O)c1nnn(Cc2cccc(C(F)(F)F)c2)c1N | -9 | -15 | 80 | 1 | -2 | +
CSc1nsc(SC)c1C(=O)N1CCN(S(=O)(=O)c2ccc(C)cc2)C1C(C)C (centres undefined) | 83* | 5 | 91 | 2 | 4 | i
COc1ccc2[nH]c(C)c(CCN(Cc3cccs3)C(=S)Nc3ccccc3)c2c1 | -4 | 7 | 99 | 54 | -3 | i
SMILES | Cardio protect | Exocytosis inh | Pemphigus Ab inh | SENP1 inh | HNF4A DNA FP | Myeloid diff MLP
COC(=O)C1CCN(CC(=O)N(C)c2c(N)n(Cc3ccccc3)c(=O)[nH]c2=O)CC1 | -6 | 12 | 103 | -6 | 2 | i
N#C/C(=C(/O)CN1CCN(c2ccccc2F)CC1)c1nc(-c2ccc(Cl)cc2)cs1 | -19 | -1 | 60* | -5 | 1 | i
COc1cc2ccccc2nn1 | 2 | -4 | 102 | -38 | 1 | i
Cc1ccc(CN2CC(C(=O)N3CCN(S(=O)(=O)c4c(F)cccc4F)CC3)CC2=O)cc1 (centres undefined) | -2 | 4 | 102 | 2 | 3 | i
CCCc1ccc(O)c(N=Cc2cc(Br)cc(OCC)c2O)c1 | 71* | 31 | 106 | 18 | 11 | i
CCCNC(=O)c1ccc2c(=O)c(O)c(-c3ccc(F)cc3)[nH]c2c1 | 57* | 4 | 103 | 57 | 0 | i
C#CCOCCOCCOCCNc1nc(N2CCN(C(=O)[C@H](CCCCN)n3cc([C@@H](N)C(C)CC)nn3)CC2)nc(N2CCN(C(=O)[C@H](Cc3cc4ccccc4[nH]3)n3cc([C@@H](N)CC(C)C)nn3)CC2)n1 (some centres undefined) | -2 | 28 | 101 | -23 | 49* | i
CC1Cc2ccccc2N1C(=O)CN1CCC(C(N)=O)CC1 (centres undefined) | -3 | -2 | 111 | 0 | -2 | i
O=[N+]([O-])c1ccc(NCCNc2ccc([N+](=O)[O-])cc2)cc1 | 3 | 0 | -6.8* | -7 | 4 | i
O=C(O)c1ccc(N/N=C/C=C/c2ccc([N+](=O)[O-])o2)cc1 | 0 | -10 | 112 | 78* | 24 | i
Cc1cccc(C)c1-n1nnnc1-c1nc2cc(Br)ccc2[nH]c1=O | · | 77* | · | -26 | -1 | i
CCCC(C(=O)NCCC(C)C)N(Cc1ccccc1)C(=O)c1snc(C(N)=O)c1N (centres undefined) | 11 | 19 | 107 | -12 | 1 | i
Cc1ccc(/C=N/NC(=O)c2c(C)nc3ccc(Br)cn23)cc1 | 11 | 53 | 111 | -2 | 3 | ?
Cc1cccc(Nc2cc(C)nc3ccccc23)c1 | -6 | 12 | 105 | -1 | 2 | i
Cc1cc(NS(=O)(=O)c2ccc(NC(=O)CCSc3ccc(F)cc3)cc2)nc(C)n1 | -1 | 2 | 120 | 1 | -3 | i
CC(C)(C)C(c1nc2ccccc2[nH]1)n1c(-c2cccc(S(C)(=O)=O)c2)nc2ccccc21 (centres undefined) | · | 0 | · | -1 | -2 | i
O=c1oc(Nc2cccc(Cl)c2)nc2ccccc12 | -7 | 4 | 98 | 2 | 1 | i
CC(=O)Nc1cccc(NC(=O)c2cc(-c3cccnc3)nc3ccc(Br)cc23)c1 | 80* | 0 | 101 | 3 | 4 | i
CCC(=O)c1cc2c(C)cc(=O)oc2c(C)c1OC(C)=O | 4 | -3 | 100 | -27 | 3 | i
COC(=O)[C@@H](N)Cc1ccc(O)c(O)c1 | 58* | -3 | · | -2 | -2 | i
COC(=O)c1sc2nc3c(cc2c1N)C(=O)CC(C)(C)C3 | 2 | 5 | 83* | -7 | 2 | i
